Experimental findings from ChEMBL document CHEMBL1147484, “SAR of benzoylpyridines and benzophenones as p38alpha MAP kinase inhibitors with oral activity” (Bioorg Med Chem Lett, 2004) are described below.

In general, Inhibition refers to the relative decrease from the control value, in per cent. A lower Inhibition goes with little suppression. One may read the ED50 as the dose that gives a 50% effect, or the effect in half of the subjects. A low value points to greater potency. In general, IC50 refers to the midpoint of a concentration-inhibition curve. Read a low IC50 as inhibition by little substance. A word on the inhibition: it is the drop in the measured response relative to a control, in per cent. In general, bioavailability refers to the share of a dose that reaches the circulation, judged against a reference dose that is usually intravenous. Read a high bioavailability as much systemic uptake. Usually Cmax stands for the highest concentration seen after dosing.

Data set [1] concerns Mus musculus. The data set can be described thus: Inhibition of […] induced TNF-alpha release in mice upon oral administration. The format is functional.
In data set [2] the test system is Mus musculus. The data set is described as follows: Dose required to inhibit […] induced TNF-alpha release in mice upon oral administration. The format is functional.
For data set [3], the system named is Rattus norvegicus. The data set can be described thus: Percent swelling of joints in rats immunized with Mycobacterium tuberculosis was determined on day 20 after 25 mg/kg peroral administration. The format is functional. The settings on record: route oral. Summed up: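 Female Wistar rats immunized with Mycobacterium tuberculosis at day 0 (adjuvant-induced arthritis); oral dosing 25 mg/kg twice daily from day 14 to 20; joint swelling measured on day 20, expressed as % inhibition of swelling.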

The target of data set [4] is Mitogen-activated protein kinase 14 (Mus musculus, UniProt P47811). The data set can be described thus: Inhibition of murine His-Mitogen-activated protein kinase p38 alpha phosphorylation.
The target of data set [5] is Insulin-like growth factor 1 receptor (Homo sapiens) (UniProt P08069). The data set is described as follows: Inhibition of human insulin-like growth factor I receptor at 10 uM.
A short description of data set [6]: Oral bioavailability. The format is ADME, organism-based. The settings on record: rat, in vivo. In a few lines:
(§1)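 Pharmacokinetics were determined in rat. Cmax was measured after a 1 mg/kg oral dose. Oral bioavailability, terminal half-life and steady-state volume of distribution (Vss, L/kg) were reported.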

Data set [7] has as its target Cytochrome P450 2C9 (Homo sapiens, UniProt P11712). The data set is described as follows: Inhibition of human cytochrome P450 2C9. Type of data set: ADME.
Data set [8] can be described thus: Peak plasma concentration at 1 mg/kg peroral administration. Type of data set: ADME, organism-based. The arrangement: dose 1 mg/kg, route oral. The settings on record: rat, po. In a few lines: as §1
Data set [9] concerns the target RAF proto-oncogene serine/threonine-protein kinase (Homo sapiens) (UniProt P04049). The data set is described as follows: Inhibition of human RAF proto-oncogene serine/threonine-protein kinase at 10 uM.
In data set [10] the target is Prostaglandin G/H synthase 1 (Homo sapiens, UniProt P23219). The data set is described as follows: Inhibition of human prostaglandin G/H synthase 1.
For data set [11], the target named is T1, Epidermal growth factor receptor (Homo sapiens, UniProt P00533). The data set is described as follows: (§2) Inhibition of human Epidermal growth factor receptor.
The target in data set [12] is Mitogen-activated protein kinase 9 (Homo sapiens, UniProt P45984). The data set can be described thus: Inhibit of human c-Jun N-terminal kinase 2.
Data set [13] deals with Cytochrome P450 2D6 (Homo sapiens, UniProt P10635). The data set can be described thus: Inhibition of human cytochrome P450 2D6. The format is ADME.
The target of data set [14] is Proto-oncogene tyrosine-protein kinase Src (Homo sapiens) (UniProt P12931). The data set is described as follows: Inhibition of human c-Src at 10 uM.
Data set [15] deals with Hepatocyte growth factor receptor (Homo sapiens, UniProt P08581). The data set can be described thus: Inhibit of human Met proto-oncogene tyrosine kinase.
Data set [16] concerns the target Cytochrome P450 3A4 (Homo sapiens, UniProt P08684). The data set is described as follows: Inhibition of human cytochrome P450 3A4. The format is ADME.
The target of data set [17] is T1, Epidermal growth factor receptor. The data set is described as §2. The source holds these as a separate data set.
The nature of data set [18]: Volume of distribution in steady state was determined in rat. The format is ADME, organism-based. To be noted: in vivo, read-out: Vss. In a few lines: as §1
For data set [19], the target named is T2, Cytochrome P450 1A2 (Homo sapiens, UniProt P05177).
T2 sequence (P05177 whole entry): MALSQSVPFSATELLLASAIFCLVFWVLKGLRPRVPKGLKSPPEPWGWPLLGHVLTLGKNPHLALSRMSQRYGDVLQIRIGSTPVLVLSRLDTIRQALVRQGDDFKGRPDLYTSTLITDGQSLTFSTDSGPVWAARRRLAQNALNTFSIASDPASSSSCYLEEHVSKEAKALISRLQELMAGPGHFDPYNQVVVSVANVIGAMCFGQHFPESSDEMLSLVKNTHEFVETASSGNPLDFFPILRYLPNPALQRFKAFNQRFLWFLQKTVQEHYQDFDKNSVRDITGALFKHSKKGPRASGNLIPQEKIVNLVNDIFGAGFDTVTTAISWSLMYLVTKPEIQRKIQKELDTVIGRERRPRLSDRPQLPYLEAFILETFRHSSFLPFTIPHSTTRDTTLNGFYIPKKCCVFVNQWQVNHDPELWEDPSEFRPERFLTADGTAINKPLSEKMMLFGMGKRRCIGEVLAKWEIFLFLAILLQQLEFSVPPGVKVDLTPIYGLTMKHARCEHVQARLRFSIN
The data set can be described thus: Inhibition of human cytochrome P450 1A2. Type of data set: ADME.

For data set [20], the system named is Rattus norvegicus. The data set can be described thus: Dose required to inhibit bovine nasalseptum type II collagen induced arthritis in rats after administration on day 13. Type of data set: functional. The settings on record: 312 h.
Data set [21] addresses Fibroblast growth factor receptor (Homo sapiens) (UniProt P22607+P11362+P22455+P21802). The data set is described as follows: Inhibitory activity against human FGFR at 10 uM. The format is protein assay.
Data set [22] has as its target Cyclin-dependent kinase 1 (Homo sapiens) (UniProt P06493). The data set can be described thus: Inhibition of human cyclin-dependent kinase 1 at 10 uM.
Data set [23] has as its target Mast/stem cell growth factor receptor Kit (Homo sapiens) (UniProt P10721). The data set is described as follows: Inhibition of human c-Kit kinase. To be noted: concentration not given here.
The target in data set [24] is T1, Epidermal growth factor receptor. To be noted: 10 uM.

Mitogen-activated protein kinase 14, sequence (P47811 whole entry): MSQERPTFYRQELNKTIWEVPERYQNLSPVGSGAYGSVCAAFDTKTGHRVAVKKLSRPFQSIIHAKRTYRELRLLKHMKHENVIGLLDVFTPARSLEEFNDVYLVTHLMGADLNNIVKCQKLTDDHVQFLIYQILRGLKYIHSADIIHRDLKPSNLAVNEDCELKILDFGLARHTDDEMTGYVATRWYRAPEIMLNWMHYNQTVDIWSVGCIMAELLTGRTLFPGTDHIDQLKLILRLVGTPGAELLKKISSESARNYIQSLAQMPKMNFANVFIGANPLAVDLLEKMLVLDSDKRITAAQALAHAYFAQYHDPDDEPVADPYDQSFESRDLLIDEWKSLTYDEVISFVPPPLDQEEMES
T1 sequence (P00533 whole entry): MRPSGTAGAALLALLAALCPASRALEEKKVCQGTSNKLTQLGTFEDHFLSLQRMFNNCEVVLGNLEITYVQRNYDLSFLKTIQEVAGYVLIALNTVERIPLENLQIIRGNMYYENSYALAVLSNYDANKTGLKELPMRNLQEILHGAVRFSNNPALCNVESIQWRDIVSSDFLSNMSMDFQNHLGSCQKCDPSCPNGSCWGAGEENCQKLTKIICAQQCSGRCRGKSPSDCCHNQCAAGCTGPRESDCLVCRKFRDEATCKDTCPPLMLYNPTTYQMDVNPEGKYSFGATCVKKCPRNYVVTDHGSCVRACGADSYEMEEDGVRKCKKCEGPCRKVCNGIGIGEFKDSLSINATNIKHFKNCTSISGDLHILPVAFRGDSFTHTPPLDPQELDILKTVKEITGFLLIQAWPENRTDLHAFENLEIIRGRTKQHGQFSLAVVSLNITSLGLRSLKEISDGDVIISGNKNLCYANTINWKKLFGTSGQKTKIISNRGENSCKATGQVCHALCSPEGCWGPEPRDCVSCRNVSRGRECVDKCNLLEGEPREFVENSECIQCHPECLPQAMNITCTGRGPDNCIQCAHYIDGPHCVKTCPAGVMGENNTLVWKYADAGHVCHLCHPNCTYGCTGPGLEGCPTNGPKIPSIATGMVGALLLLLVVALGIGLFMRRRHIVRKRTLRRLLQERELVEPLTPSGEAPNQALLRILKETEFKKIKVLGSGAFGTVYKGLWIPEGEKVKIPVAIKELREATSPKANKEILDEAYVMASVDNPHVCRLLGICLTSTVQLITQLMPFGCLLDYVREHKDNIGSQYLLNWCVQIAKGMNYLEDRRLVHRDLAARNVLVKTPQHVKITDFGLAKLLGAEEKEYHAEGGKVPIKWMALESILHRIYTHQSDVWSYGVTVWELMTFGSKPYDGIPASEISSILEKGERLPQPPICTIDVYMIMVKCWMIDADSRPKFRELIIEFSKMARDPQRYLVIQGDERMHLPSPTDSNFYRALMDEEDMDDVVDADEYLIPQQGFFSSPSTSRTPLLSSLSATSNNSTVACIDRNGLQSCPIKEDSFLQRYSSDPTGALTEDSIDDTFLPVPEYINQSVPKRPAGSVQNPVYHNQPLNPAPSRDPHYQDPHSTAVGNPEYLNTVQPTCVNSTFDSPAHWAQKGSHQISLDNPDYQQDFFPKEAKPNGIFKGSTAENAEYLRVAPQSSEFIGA
Mitogen-activated protein kinase 9, sequence (P45984 whole entry): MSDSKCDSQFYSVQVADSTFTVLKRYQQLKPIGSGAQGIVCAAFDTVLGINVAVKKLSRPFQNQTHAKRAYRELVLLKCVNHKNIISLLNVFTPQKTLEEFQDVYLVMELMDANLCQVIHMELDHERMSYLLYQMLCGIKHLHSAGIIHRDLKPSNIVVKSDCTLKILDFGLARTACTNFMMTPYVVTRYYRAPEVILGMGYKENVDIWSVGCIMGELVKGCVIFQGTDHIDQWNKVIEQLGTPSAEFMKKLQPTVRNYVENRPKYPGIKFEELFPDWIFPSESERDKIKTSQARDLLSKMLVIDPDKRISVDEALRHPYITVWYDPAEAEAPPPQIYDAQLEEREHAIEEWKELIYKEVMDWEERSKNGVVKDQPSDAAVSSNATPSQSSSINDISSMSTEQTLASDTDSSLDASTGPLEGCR
Cytochrome P450 2C9, sequence (P11712 whole entry): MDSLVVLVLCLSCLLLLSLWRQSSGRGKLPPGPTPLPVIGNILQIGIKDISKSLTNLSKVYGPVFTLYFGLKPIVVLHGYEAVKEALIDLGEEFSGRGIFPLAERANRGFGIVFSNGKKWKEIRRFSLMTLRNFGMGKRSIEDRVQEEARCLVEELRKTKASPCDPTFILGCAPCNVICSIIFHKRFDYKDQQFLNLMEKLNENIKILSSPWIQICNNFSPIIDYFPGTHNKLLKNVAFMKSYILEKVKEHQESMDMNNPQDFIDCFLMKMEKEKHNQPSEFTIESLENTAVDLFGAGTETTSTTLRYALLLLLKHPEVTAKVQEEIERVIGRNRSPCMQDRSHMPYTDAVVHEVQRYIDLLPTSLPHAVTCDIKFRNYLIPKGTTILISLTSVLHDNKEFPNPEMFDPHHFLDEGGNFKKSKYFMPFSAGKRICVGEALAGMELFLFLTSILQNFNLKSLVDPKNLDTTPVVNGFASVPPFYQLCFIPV
Proto-oncogene tyrosine-protein kinase Src (Homo sapiens), sequence (P12931 2-536 limits assumed): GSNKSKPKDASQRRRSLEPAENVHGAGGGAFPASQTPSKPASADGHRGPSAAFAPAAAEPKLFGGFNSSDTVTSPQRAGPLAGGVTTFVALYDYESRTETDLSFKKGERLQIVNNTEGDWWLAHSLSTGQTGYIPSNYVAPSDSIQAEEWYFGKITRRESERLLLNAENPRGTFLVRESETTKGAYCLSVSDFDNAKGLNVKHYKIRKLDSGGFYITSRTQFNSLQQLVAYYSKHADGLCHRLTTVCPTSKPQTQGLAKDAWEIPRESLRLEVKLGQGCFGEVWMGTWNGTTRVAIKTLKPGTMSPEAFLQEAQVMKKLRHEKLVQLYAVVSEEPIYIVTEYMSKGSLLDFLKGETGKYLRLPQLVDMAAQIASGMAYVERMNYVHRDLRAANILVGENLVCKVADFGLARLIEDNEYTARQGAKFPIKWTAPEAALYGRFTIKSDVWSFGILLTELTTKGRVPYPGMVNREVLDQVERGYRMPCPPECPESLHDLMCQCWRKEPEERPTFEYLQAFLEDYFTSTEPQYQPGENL
Cytochrome P450 3A4, sequence (P08684 whole entry): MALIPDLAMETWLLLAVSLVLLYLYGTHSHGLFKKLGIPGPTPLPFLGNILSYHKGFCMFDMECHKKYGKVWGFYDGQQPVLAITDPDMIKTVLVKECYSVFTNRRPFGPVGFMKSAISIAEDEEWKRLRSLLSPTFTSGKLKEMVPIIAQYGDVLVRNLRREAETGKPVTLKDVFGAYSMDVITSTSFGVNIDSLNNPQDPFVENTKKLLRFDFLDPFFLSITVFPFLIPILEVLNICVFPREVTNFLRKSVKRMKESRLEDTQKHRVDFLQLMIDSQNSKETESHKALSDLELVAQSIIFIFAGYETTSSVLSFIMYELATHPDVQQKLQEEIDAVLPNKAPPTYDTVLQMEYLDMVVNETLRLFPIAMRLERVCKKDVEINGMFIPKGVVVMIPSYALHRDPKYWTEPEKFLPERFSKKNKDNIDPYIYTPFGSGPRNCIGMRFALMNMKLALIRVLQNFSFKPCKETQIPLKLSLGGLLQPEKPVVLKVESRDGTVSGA
Cytochrome P450 2D6, sequence (P10635 whole entry): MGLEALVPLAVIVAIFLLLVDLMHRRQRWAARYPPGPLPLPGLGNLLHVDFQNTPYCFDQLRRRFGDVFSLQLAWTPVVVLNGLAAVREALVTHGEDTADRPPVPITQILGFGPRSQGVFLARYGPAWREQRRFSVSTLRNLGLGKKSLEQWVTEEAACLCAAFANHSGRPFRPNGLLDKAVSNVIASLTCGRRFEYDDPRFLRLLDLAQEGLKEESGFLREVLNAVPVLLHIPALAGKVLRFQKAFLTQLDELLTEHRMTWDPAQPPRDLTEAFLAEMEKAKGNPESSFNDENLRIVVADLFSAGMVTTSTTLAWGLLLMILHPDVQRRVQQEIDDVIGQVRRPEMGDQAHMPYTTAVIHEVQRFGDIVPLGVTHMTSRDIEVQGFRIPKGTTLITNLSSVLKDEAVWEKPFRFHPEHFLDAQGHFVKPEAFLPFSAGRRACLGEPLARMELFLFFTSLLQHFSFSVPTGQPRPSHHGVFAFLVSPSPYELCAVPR
Prostaglandin G/H synthase 1, sequence (P23219 whole entry): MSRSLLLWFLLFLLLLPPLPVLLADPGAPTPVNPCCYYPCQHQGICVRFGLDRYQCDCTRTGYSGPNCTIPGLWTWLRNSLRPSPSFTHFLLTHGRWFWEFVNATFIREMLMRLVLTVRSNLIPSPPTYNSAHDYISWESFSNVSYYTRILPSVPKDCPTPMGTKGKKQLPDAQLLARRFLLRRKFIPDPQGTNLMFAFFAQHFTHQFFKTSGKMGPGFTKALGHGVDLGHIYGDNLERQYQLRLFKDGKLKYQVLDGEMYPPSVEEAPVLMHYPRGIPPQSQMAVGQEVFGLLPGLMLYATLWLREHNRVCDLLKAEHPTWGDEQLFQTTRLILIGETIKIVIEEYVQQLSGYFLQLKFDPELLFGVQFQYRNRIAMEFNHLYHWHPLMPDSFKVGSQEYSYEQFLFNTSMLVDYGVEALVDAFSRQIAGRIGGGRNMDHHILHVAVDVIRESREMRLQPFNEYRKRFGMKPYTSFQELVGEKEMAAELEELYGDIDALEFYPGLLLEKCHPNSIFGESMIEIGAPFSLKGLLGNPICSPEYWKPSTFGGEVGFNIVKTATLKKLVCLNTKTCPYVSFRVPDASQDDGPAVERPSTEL
Cyclin-dependent kinase 1 (Homo sapiens), sequence (P06493 whole entry, looked up): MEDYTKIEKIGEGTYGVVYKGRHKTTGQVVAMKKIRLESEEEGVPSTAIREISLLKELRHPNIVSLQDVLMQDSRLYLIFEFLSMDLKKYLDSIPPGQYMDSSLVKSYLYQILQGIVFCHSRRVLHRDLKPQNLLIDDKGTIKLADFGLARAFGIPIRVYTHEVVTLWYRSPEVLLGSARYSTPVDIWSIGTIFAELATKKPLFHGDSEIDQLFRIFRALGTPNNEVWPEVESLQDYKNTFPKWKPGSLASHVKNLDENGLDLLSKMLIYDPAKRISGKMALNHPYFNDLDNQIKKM

For the molecule `COc1ccc(C#CC(C)(C)O)cc1C(=O)c1ccc(Nc2ccc(F)cc2F)nc1`, the Inhibition in data set [1] turned out to be 88%. The same molecule had an ED50 in [2] of 23 mg/kg. In data set [3], this molecule showed a Swelling of 23%. Also, the IC50 in [4] came out at 54 µM.
Regarding `COc1ccc(C#CC(C)(C)N)cc1C(=O)c1ccc(Nc2ccc(F)cc2F)nc1`, the Inhibition in data set [1] was determined as 91%. Further, in data set [3], the Swelling is on record as 52%. Besides, the IC50 in data set [4] was found to be 8 µM.
On the same counts, the results for `COc1ccc(/C=C/C2(O)CCN(C)CC2)cc1C(=O)c1ccc(Nc2ccc(F)cc2F)cc1` are 68%, 47% and 1 µM.
For `COc1ccc(C#CC(C)(C)N)cc1C(=O)c1ccc(Nc2ccc(F)cc2F)cc1`, the inhibition was 0% in data set [5], 0% in [9] and -10% in data set [14]. Besides, the bioavailability in data set [6] was 46%. The molecule further had an Inhibition in [1] of 95%. In addition, the IC50 in data set [7] is more than 2 µM; in [10], more than 80 µM; in data set [11], 4.4 µM; in data set [12], more than 10 µM; in data set [13], more than 2 µM; in data set [15], 1.5 µM. Also, the IC50 is 14 µM in data set [4], more than 2 µM in [16], 8.8 µM in data set [17] and more than 2 µM in data set [19]. In data set [8], this molecule registered a Cmax of 59 nM. Also, the Swelling in data set [3] worked out at 51%. Besides, in data set [18], the Vd worked out at 9 L/kg.
In the case of `COc1ccc(CCC(C)(C)N)cc1C(=O)c1ccc(Nc2ccc(F)cc2F)cc1`, the Inhibition in data set [1] is on record as 0%. The molecule also gave a concentration for half-maximal inhibition (IC50) in data set [4] of 113 µM.
In the same order, the values of `COc1ccc(CCC2(O)CCN(C)CC2)cc1C(=O)c1ccc(Nc2ccc(F)cc2F)cc1` are 0% and 51 µM.
In data set [1], `CC(C)(N)C#Cc1ccc(Cl)c(C(=O)c2ccc(Nc3ccc(F)cc3F)nc2)c1` returned an Inhibition of 50%. This molecule had a Swelling in [3] of 36%. The IC50 in data set [4] was determined as 19 µM.
In [4], `CC(C)(N)CCc1ccc(Cl)c(C(=O)c2ccc(Nc3ccc(F)cc3F)nc2)c1` came in with an IC50 of 160 µM.
Same read-out and setting: with `O=C(c1ccc(Nc2ccc(F)cc2F)nc1)c1ccccc1Cl` the figure was 101 µM; with `O=C(c1ccc(Nc2ccc(F)cc2F)nc1)c1cc(Br)ccc1Cl`, 300 µM.
In the case of `Cc1nc2cc(C(=O)c3ccc(Nc4ccc(F)cc4F)cc3)c(Cl)cc2[nH]1`, in data set [1], the Inhibition is on record as 93%. In addition, the Swelling in [3] is given as 46%. Half-maximal inhibition in data set [4] (IC50) required 0.7 µM.
Consider `COc1cc2[nH]c(C)nc2cc1C(=O)c1ccc(Nc2ccc(F)cc2F)nc1`, for which the bioavailability in data set [6] is 54%. Further, the Inhibition in [1] stood at 57%. In addition, the Cmax in [8] was found to be 607 nM. Also, the 50% effective dose (ED50) in [20] came out at 8.6 mg/kg. In data set [3], the Swelling came out at 70%. The IC50 in data set [4] stood at 21 µM. Moreover, the Vd in [18] was found to be 1.1 L/kg.
With `COc1cc2nc(C)[nH]c2cc1C(=O)c1ccc(Nc2ccc(F)cc2F)cc1`, the 50% inhibitory concentration (IC50) in data set [7] is more than 2 µM; in data set [10], more than 80 µM; in data set [12], more than 10 µM; in data set [13], more than 2 µM; in [4] it was 5 µM; in data set [16], more than 2 µM. The molecule also displayed a 50% inhibitory concentration (IC50) in data set [19] of more than 2 µM.
`COc1ccc(CCC(C)(C)O)cc1C(=O)c1ccc(Nc2ccc(F)cc2F)nc1` had a 50% inhibitory concentration (IC50) in [4] of 479 µM.
For `COc1cc2[nH]c(C)nc2cc1C(=O)c1ccc(Nc2ccc(F)cc2F)cc1`, the inhibition in [21] was 0%; in data set [5], 0%; in data set [22] it was 0%; in [14], 0%; in data set [23], 0%; in data set [24], -10%. The molecule also gave an Inhibition in [1] of 90%. The Swelling in data set [3] is on record as 50%.
`CC(C)(N)C#Cc1ccc(Cl)c(C(=O)c2ccc(Nc3ccc(F)cc3F)cc2)c1` returned an Inhibition in data set [1] of 85%. In addition, the IC50 in data set [4] was found to be 6 µM.
As to `Cc1nc2cc(C(=O)c3ccc(Nc4ccc(F)cc4F)nc3)c(Cl)cc2[nH]1`, in data set [1], the Inhibition worked out at 91%. This molecule also had a Swelling in data set [3] of 40%. The IC50 in data set [4] worked out at 8 µM.
For `O=C(c1ccc(Nc2ccc(F)cc2F)cc1)c1ccccc1Cl`, in data set [1], the Inhibition is given as 6%. In [4], this molecule yielded an IC50 of 11 µM.
On the same counts, the results for `COc1ccccc1C(=O)c1ccc(Nc2ccc(F)cc2F)cc1` are 0% and 38 µM.
